Assay type in all cases: functional
Assay [1] concerns Ctenocephalides felis. As to the kind of experiment: Insecticidal activity against Ctenocephalides felis.
Assay [2] has as its system Aedes aegypti. As to the kind of experiment: Insecticidal activity against Aedes aegypti. In outline: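 Mosquito larvae were exposed to test compounds and killing was scored. Activity is reported as the LD90 in ng/mL.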
The test system of assay [3] is Lucilia sericata. Nature of the assay: Insecticidal activity against Lucilia sericata. In outline: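 Blowfly larvae were exposed to test compounds and killing was scored. Activity is reported as the LD90 in ng/mL.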

A value given as a limit tells only on which side of the number the result lay.

Consider `CC(C)=CCc1c2c(cc3c4c([nH]c13)[C@@]1(C)[C@@H](CC[C@@H]3[C@]1(C)CC[C@]1(O)O[C@H]([C@H](O)[C@H](C)C(=O)[O-])C[C@@]31C)C4)C1=CC(C)(C)OC(C)(C)[C@H]1[C@@H]2O.[Na+]`, for which the LD90 in assay [1] is over 100 µg/mL.
Consider `C=C(C)[C@H]1C(=O)c2c3c(cc4c5c(n1c24)[C@@]1(C)C(CC[C@H]2[C@](C)(/C=C/C=C(\C)C(=O)O)[C@@H](O)CC[C@@]21C)C5)C1=CC(C)(C)OC(C)(C)C1[C@@H]3O` (stereo not given in full) [NOD ACID A], for which the LD90 in assay [2] came out at 500 ng/mL; in assay [3], 300 ng/mL; in assay [1], 1 µg/mL.
For `C=C(C)[C@H]1C(=O)c2c3c(cc4c5c(n1c24)[C@@]1(C)[C@@H](CC[C@@H]2[C@]1(C)CC[C@]1(O)O[C@H](/C=C(\C)C(=O)O)C[C@@]21C)C5)C1=CC(C)(C)OC(C)(C)[C@H]1[C@@H]3O` [NODULISPORIC ACID A1], in that order: 200 ng/mL, 300 ng/mL and 5 µg/mL.
Consider `C=C(C)[C@H]1C(=O)c2c3c(cc4c5c(n1c24)[C@@]1(C)[C@@H](CC[C@@H]2[C@]1(C)CC[C@]1(O)O[C@H](C(O)C(C)C(=O)O)C[C@@]21C)C5)C1=CC(C)(C)OC(C)(C)[C@H]1[C@@H]3O` (stereo not given in full) [NODULISPORIC ACID A2], for which the LD90 worked out at 800 ng/mL in assay [2], 600 ng/mL in assay [3] and 10 µg/mL in assay [1].
Turning to `CC(C)=CCc1c2c(cc3c4c([nH]c13)[C@@]1(C)[C@@H](CC[C@@H]3[C@]1(C)CC[C@]1(O)O[C@H](/C=C(\C)C(=O)[O-])C[C@@]31C)C4)C1=CC(C)(C)OC(C)(C)[C@H]1[C@@H]2O.[Na+]` [NODULISPORIC ACID C1], the LD90 in assay [1] was over 100 µg/mL.
For the molecule `CC(C)=CCc1c2c(cc3c4c([nH]c13)[C@@]1(C)[C@@H](CC[C@H]3[C@](C)(/C=C/C=C(\C)C(=O)[O-])[C@@H](O)CC[C@@]31C)C4)C1=CC(C)(C)OC(C)(C)[C@H]1[C@@H]2O.[Na+]` [NODULISPORIC ACID C SODIUM], the figures for the LD90 in assay [2], in assay [3] and in assay [1] were 10000 ng/mL, 10500 ng/mL and 10 µg/mL, respectively.
Consider `CN1C(=O)[C@]23C[C@H]4C(C)(C)[C@@]5(C[C@@]41CN2CC[C@@]3(C)O)C(=O)Nc1cc2c(cc15)OC(C)(C)C=CO2` [PARAHERQUAMIDE], for which the LD90 is 50000 ng/mL in assay [2], 50000 ng/mL in assay [3] and over 100 µg/mL in assay [1].
IVERMECTIN: the LD90 in assay [2] worked out at 5 ng/mL; in assay [3] it was 40 ng/mL; in assay [1] it was 10 µg/mL.

The values above are taken from ChEMBL document CHEMBL1159336, “Nodulisporic acids C, C1, and C2: a series of D-ring-opened nodulisporic acids from the fungus Nodulisporium sp” (2003).
